Test [1] has as its target Neuronal acetylcholine receptor; alpha2/beta2 (Rattus norvegicus, UniProt P12389+P12390). As to the kind of experiment: In vitro binding affinity towards rat Nicotinic acetylcholine receptor alpha2-beta2 using 0.5 nM [3H]epibatidine. It counts as protein-complex assay.
Test [2] addresses Neuronal acetylcholine receptor; alpha2/beta4 (Rattus norvegicus, UniProt P12389+P12392). Nature of the test: In vitro binding affinity towards rat Nicotinic acetylcholine receptor alpha2-beta4 using 0.5 nM [3H]epibatidine. Type of test: protein-complex assay.
For test [3], the target named is Neuronal acetylcholine receptor; alpha3/beta2 (Rattus norvegicus, UniProt P04757+P12390). Nature of the test: In vitro binding affinity towards rat Nicotinic acetylcholine receptor alpha3-beta2 using 0.5 nM [3H]epibatidine. It counts as protein-complex assay.
Test [4] addresses Neuronal acetylcholine receptor; alpha3/beta4 (Rattus norvegicus, UniProt P04757+P12392). As to the kind of experiment: In vitro binding affinity towards rat Nicotinic acetylcholine receptor alpha3-beta4 using 0.5 nM [3H]epibatidine. It counts as protein-complex assay.
Test [5] deals with Neuronal acetylcholine receptor; alpha4/beta2 (Rattus norvegicus, UniProt P09483+P12390). Nature of the test: In vitro binding affinity towards rat Nicotinic acetylcholine receptor alpha4-beta2 using 0.5 nM [3H]epibatidine. Type of test: protein-complex assay. In outline: (§1)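 Stably transfected cell lines, each expressing one rat nAChR subtype (α4β2 or α4β4), were used. Ki was derived from the radioligand Kd for each subtype.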

For test [6], the target named is Neuronal acetylcholine receptor; alpha4/beta4 (Rattus norvegicus, UniProt P09483+P12392). As to the kind of experiment: In vitro binding affinity towards rat Nicotinic acetylcholine receptor alpha4-beta4 using 0.5 nM [3H]epibatidine. It counts as protein-complex assay. In outline:
as §1

The target in test [7] is Neuronal acetylcholine receptor; alpha3/beta4 (Rattus norvegicus) (UniProt P04757+P12392). As to the kind of experiment: Agonistic activity as [86Rb+] efflux from KXalpha-3-beta-4R2 cells expressing rat Nicotinic acetylcholine receptor at 100 uM. Type of test: functional. In outline: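 KXα3β4R2 cells stably expressing functional rat α3β4 receptors were used. Agonism was read as stimulated 86Rb+ efflux in the presence of compound at 100 µM.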

Neuronal acetylcholine receptor; alpha3/beta4, sequence (P04757 whole entry): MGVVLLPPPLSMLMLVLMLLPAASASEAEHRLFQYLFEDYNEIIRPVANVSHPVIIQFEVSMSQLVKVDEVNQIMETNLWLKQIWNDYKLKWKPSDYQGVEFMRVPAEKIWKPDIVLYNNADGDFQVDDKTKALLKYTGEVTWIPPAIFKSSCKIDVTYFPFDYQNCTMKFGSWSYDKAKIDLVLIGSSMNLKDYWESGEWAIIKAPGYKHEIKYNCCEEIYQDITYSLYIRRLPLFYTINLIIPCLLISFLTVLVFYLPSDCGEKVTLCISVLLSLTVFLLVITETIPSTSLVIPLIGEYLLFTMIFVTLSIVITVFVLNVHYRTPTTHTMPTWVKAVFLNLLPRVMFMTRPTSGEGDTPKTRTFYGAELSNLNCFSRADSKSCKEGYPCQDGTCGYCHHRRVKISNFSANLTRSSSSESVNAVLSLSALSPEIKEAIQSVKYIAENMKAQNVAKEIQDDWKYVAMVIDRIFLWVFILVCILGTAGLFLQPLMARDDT
Neuronal acetylcholine receptor; alpha3/beta4, sequence (P12392 whole entry): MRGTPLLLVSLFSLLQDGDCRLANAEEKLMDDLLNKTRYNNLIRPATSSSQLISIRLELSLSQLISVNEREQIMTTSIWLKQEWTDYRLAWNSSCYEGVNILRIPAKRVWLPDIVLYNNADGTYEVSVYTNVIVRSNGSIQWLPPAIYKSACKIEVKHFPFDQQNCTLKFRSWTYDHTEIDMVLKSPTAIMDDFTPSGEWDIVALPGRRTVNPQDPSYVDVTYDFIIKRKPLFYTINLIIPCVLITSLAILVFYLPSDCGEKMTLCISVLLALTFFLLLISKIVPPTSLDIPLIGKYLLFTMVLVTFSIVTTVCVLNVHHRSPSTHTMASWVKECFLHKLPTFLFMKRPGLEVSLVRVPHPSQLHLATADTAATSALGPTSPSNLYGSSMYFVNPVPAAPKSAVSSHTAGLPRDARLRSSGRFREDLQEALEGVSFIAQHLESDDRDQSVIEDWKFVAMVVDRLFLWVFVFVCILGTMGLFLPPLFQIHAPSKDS
Neuronal acetylcholine receptor; alpha3/beta2, sequence (P04757 whole entry): as the sequence (P04757 whole entry) above
Neuronal acetylcholine receptor; alpha3/beta2, sequence (P12390 whole entry): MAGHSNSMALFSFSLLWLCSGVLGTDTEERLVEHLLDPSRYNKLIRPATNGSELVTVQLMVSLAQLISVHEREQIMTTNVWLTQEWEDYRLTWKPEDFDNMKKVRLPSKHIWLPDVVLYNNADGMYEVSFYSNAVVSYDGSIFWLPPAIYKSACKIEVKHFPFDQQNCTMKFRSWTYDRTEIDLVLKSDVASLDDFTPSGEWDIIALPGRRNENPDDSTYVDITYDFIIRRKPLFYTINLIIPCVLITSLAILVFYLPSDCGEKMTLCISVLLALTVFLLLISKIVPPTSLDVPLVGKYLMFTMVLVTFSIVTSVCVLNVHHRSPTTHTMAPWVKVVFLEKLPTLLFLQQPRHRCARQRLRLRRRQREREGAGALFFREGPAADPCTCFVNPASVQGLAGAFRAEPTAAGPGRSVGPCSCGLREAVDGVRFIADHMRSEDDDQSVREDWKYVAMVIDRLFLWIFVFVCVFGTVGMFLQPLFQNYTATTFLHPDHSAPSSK
Neuronal acetylcholine receptor; alpha2/beta2, sequence (P12389 whole entry): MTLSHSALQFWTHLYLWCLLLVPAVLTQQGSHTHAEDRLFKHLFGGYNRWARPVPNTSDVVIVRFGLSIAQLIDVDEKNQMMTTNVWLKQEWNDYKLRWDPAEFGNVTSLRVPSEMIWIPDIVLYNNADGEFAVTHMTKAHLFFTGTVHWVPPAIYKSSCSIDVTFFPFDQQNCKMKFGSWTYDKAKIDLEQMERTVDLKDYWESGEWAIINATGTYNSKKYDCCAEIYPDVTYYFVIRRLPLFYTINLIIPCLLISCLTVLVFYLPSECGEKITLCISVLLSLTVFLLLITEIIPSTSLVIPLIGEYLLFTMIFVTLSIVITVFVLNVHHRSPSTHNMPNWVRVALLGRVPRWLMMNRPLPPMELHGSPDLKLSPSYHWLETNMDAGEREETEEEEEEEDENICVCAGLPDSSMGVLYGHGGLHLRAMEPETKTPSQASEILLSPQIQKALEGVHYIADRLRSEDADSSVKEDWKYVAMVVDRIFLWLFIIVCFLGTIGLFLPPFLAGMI
Neuronal acetylcholine receptor; alpha2/beta2, sequence (P12390 whole entry): as the sequence (P12390 whole entry) above
Neuronal acetylcholine receptor; alpha2/beta4, sequence (P12389 whole entry): as the sequence (P12389 whole entry) above
Neuronal acetylcholine receptor; alpha2/beta4, sequence (P12392 whole entry): as the sequence (P12392 whole entry) above
Neuronal acetylcholine receptor; alpha4/beta4, sequence (P09483 whole entry): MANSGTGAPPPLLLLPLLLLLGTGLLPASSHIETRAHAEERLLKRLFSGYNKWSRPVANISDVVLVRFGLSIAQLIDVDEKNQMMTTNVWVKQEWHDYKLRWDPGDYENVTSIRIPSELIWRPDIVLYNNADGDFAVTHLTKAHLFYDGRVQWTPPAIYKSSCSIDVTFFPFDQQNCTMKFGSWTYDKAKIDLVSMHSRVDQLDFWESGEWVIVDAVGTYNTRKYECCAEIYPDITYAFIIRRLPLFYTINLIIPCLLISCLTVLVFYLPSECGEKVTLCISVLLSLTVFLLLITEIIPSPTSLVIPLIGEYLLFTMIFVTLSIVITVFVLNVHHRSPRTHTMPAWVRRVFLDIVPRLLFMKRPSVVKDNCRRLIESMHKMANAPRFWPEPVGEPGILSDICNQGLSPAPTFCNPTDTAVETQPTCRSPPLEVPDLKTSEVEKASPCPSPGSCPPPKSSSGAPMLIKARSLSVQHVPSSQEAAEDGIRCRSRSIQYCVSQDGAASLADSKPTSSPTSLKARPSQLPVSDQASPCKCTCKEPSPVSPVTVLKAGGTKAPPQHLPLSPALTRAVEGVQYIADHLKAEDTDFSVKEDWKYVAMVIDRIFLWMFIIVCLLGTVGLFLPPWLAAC
Neuronal acetylcholine receptor; alpha4/beta4, sequence (P12392 whole entry): as the sequence (P12392 whole entry) above
Neuronal acetylcholine receptor; alpha4/beta2, sequence (P09483 whole entry): as the sequence (P09483 whole entry) above
Neuronal acetylcholine receptor; alpha4/beta2, sequence (P12390 whole entry): as the sequence (P12390 whole entry) above

Consider `Fc1ncc(C2CC3CCC2N3)cc1-c1ccc(Cl)cc1` (stereo unspecified), for which the Ki turned out to be 0.064 nM in test [1]; 4.12 nM in test [2]; 0.339 nM in test [3]; 256 nM in test [4]; 0.062 nM in test [5]; 3.99 nM in test [6]. In test [7], the Stimulation is 3.2%.

Take `Cc1cc(-c2cc(C3CC4CCC3N4)cnc2F)ccc1F` (stereo unspecified): the inhibitory constant (Ki) in test [1] was 1.54 nM; in test [2] it was 60.1 nM; in test [3], 8.84 nM; in test [4], 2940 nM; in test [5] it was 1.26 nM; in test [6], 67.6 nM. Moreover, the Stimulation in test [7] is 0.7%.

Consider `Fc1ncc(C2CC3CCC2N3)cc1-c1ccc(Cl)c(Cl)c1` (stereo unspecified), for which the inhibition constant (Ki) worked out at 0.245 nM in test [1]; 6.99 nM in test [2]; 2.31 nM in test [3]; 334 nM in test [4]; 0.28 nM in test [5]; 7.36 nM in test [6]. In test [7], the Stimulation is 2.7%.

Consider `N#Cc1ccc(-c2cc(C3CC4CCC3N4)cnc2F)cc1` (stereo unspecified), for which the Ki in test [1] worked out at 0.066 nM; in test [2] it was 3.67 nM; in test [3], 0.351 nM; in test [4] it was 289 nM; in test [5], 0.039 nM; in test [6] it was 3.6 nM. Further, the Stimulation in test [7] was 36.8%.

Consider `Fc1ccc(-c2cc(C3CC4CCC3N4)cnc2F)cc1` (stereo unspecified), for which the inhibition constant Ki in test [1] amounted to 0.079 nM; in test [2], 6.12 nM; in test [3], 0.504 nM; in test [4], 405 nM; in test [5], 0.078 nM; in test [6], 6.42 nM. For the same molecule, in test [7], the Stimulation was 3.6%.

Molecule `Clc1ccc(C2CC3CCC2N3)cn1` (racemic) showed a Stimulation in test [7] of 112%.

Regarding `CN1C2CCC1C(c1cnc(Cl)c(-c3ccccc3)c1)C2` (stereo unspecified), the Ki in test [1] is 0.053 nM; in test [2], 0.24 nM; in test [3], 0.158 nM; in test [4], 15.4 nM; in test [5] it was 0.032 nM; in test [6] it was 1.57 nM. In addition, in test [7], the Stimulation is 3.9%.

For the molecule `CN1CCC[C@H]1c1cccnc1`, in test [7], the Stimulation was 100%.

As to `COc1ccc(-c2cc(C3CC4CCC3N4)cnc2Cl)cc1` (stereo unspecified), the Ki in test [1] was found to be 0.04 nM; in test [2], 0.862 nM; in test [3] it was 0.1 nM; in test [4], 54.5 nM; in test [5], 0.034 nM; in test [6], 1.57 nM. Also, the Stimulation in test [7] was 3.1%.

Turning to `Cc1cccc(-c2cc(C3CC4CCC3N4)cnc2F)c1` (stereo unspecified), the Ki in test [1] is 1.11 nM; in test [2], 31.3 nM; in test [3], 9.27 nM; in test [4], 2400 nM; in test [5] it was 0.898 nM; in test [6], 36.7 nM. Also, in test [7], the Stimulation was 0.1%.

Take `Fc1ncc(C2CC3CCC2N3)cc1-c1ccccc1` (stereo unspecified): the Ki in test [1] came to 0.643 nM; in test [2] it was 16.6 nM; in test [3], 3.54 nM; in test [4] it was 947 nM; in test [5], 0.733 nM; in test [6], 26 nM. Moreover, the Stimulation in test [7] is 0.4%.

In the case of `Clc1ncc(C2CC3CCC2N3)cc1-c1ccccc1` (stereo unspecified), the inhibition constant (Ki) in test [1] was 0.037 nM; in test [2], 0.47 nM; in test [3] it was 0.122 nM; in test [4], 24 nM; in test [5] it was 0.039 nM; in test [6], 1.15 nM. The Stimulation in test [7] was 6.1%.

`Cc1ccc(-c2cc(C3CC4CCC3N4)cnc2F)cc1` (stereo unspecified): the Ki in test [1] was found to be 0.035 nM; in test [2], 0.541 nM; in test [3] it was 0.078 nM; in test [4], 29 nM; in test [5], 0.028 nM; in test [6] it was 1.22 nM. For the same molecule, in test [7], the Stimulation was 1%.

In the case of `Cc1ccc(-c2cc(C3CC4CCC3N4)cnc2Cl)cc1` (stereo unspecified), the Ki turned out to be 0.044 nM in test [1]; 5.26 nM in test [2]; 0.171 nM in test [3]; 429 nM in test [4]; 0.058 nM in test [5]; 4.75 nM in test [6]. In addition, the Stimulation in test [7] is 3.8%.
